According to ChEMBL document CHEMBL4840310, “Discovery of novel 2,3,5-trisubstituted pyridine analogs as potent inhibitors of IL-1β via modulation of the p38 MAPK signaling pathway” (Eur J Med Chem, 2021):
Calls of active or inactive are those of the source. No cut-off for these calls is given here.

Columns and labels:
[1] = Inhibition of LPS stimulated IL-1beta in human mococyte-derived macrophages cells preincubated for 2 hrs followed by LPS stimulation and measured after 6 hrs by ELISA; type: functional; conditions: Macrophage
In short: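 Human monocyte-derived macrophages stimulated with LPS; IL-1β secretion measured over 10 concentrations per compound, N = 2, to compute individual IC50 values; dexamethasone run in parallel as reference. Z-score reported.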

Mus musculus [2] = assay: Anti-inflammatory activity in Balb/c mouse assessed as inhibition of stimulated IL-1beta secretion in plasma at 10 mg/kg, po after 4 hrs by ELISA; type: functional, organism-based
In short: (§1)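 Male BALB/c mice dosed orally with 10 or 20 mg/kg compound (DMSO stock, then 5% TPGS in PBS), vehicle controls. LPS O111:B4 0.33 mg/kg i.p. in saline given 2 h after treatment. Blood drawn retro-orbitally into heparin tubes 4 h post-LPS; plasma IL-1β by ELISA read at 450 nm.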

Mus musculus [3] = assay: Anti-inflammatory activity in po dosed Balb/c mouse assessed as inhibition of stimulated IL-1beta secretion in lung after 4 hrs by ELISA; type: functional, organism-based; conditions: dose 10-20 mg/kg
[4] = Tmax in Wistar rat at 65 mg/kg, po administered as single dose; type: ADME, organism-based; conditions: in vivo
In short: (§2)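 Female Wistar rats, 8 weeks old, given a single oral 65 mg/kg dose in PEG400/Kolliphor HS 15 (70/30 v/v); plasma drug levels sampled over time (N = 9). Tmax taken from the curve; two-compartment fit with first-order terminal elimination gave distribution and elimination half-lives.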

Macrophage [5] = assay: Inhibition of LPS stimulated IL-8 in human mococyte-derived macrophages cells at 1 uM preincubated for 2 hrs followed by LPS stimulation and measured after 6 hrs by ELISA; type: functional; conditions: time 8.0 hrs
Mus musculus [6] = assay: Anti-inflammatory activity in po dosed Balb/c mouse assessed as inhibition of stimulated IL-1beta secretion in liver after 4 hrs by ELISA; type: functional, organism-based; conditions: dose 10-20 mg/kg
[7] = Elimination half life in Wistar rat 65 mg/kg, po administered as single dose; type: ADME, organism-based; conditions: in vivo, read-out: beta t1/2 (converted); in short: as §2
Macrophage [8] = assay: Inhibition of LPS stimulated IL-6 in human mococyte-derived macrophages cells at 1 uM preincubated for 2 hrs followed by LPS stimulation and measured after 6 hrs by ELISA; type: functional; conditions: time 8.0 hrs
Mus musculus [9] = assay: Anti-inflammatory activity in Balb/c mouse assessed as inhibition of stimulated IL-1beta secretion in plasma at 20 mg/kg, po after 4 hrs by ELISA; type: functional, organism-based; in short: as §1
Macrophage [10] = assay: Inhibition of LPS stimulated GM-CSF in human mococyte-derived macrophages cells at 1 uM preincubated for 2 hrs followed by LPS stimulation and measured after 6 hrs by ELISA; type: functional; conditions: time 8.0 hrs
[11] = target: T1, Mitogen-activated protein kinase 14 (Homo sapiens, UniProt Q16539); assay: Binding affinity to p38 alpha MAPK (unknown origin) assessed as association constant by surface plasmon resonance imaging
T1 sequence (Q16539 whole entry): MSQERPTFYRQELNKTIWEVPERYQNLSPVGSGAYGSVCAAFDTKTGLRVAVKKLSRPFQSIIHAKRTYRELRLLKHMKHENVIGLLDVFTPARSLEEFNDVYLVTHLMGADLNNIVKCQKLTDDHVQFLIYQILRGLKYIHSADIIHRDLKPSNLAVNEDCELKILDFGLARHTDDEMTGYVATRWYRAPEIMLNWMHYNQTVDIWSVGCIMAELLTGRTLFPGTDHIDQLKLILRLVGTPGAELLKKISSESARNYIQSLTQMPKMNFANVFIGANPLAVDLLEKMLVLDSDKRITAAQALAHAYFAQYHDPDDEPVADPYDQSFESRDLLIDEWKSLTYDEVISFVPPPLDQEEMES

Mus musculus [12] = assay: Anti-inflammatory activity in po dosed Balb/c mouse assessed as inhibition of stimulated IL-1beta secretion in brain after 4 hrs by ELISA; type: functional, organism-based; conditions: dose 10-20 mg/kg
Macrophage [13] = assay: Inhibition of LPS stimulated IL-4 in human mococyte-derived macrophages cells at 1 uM preincubated for 2 hrs followed by LPS stimulation and measured after 6 hrs by ELISA; type: functional; conditions: time 8.0 hrs
[14] = target: T1, Mitogen-activated protein kinase 14; assay: Binding affinity to p38 alpha MAPK (unknown origin) assessed as dissociation rate constant by surface plasmon resonance imaging
Macrophage [15] = assay: Inhibition of LPS stimulated IL-2 in human mococyte-derived macrophages cells at 1 uM preincubated for 2 hrs followed by LPS stimulation and measured after 6 hrs by ELISA; type: functional; conditions: time 8.0 hrs
[16] = Half life in Wistar rat 65 mg/kg, po administered as single dose; type: ADME, organism-based; conditions: in vivo; in short: as §2

SMILES | IC50 [1] [µM] | also measured
CN(C)S(=O)(=O)c1cnc(N2CCC(Oc3ccc(Cl)cc3)CC2)c(Nc2ccc3c(c2)CCO3)c1 | 0.029 | 
CCCOc1ccc(Nc2cc(S(=O)(=O)N(C)C)cnc2N2CCC(Oc3ccc(Cl)cc3)CC2)cc1 | > 10 | 
CN(C)S(=O)(=O)c1cnc(N2CCC(Oc3ccc(Cl)cc3)CC2)c(Oc2ccc(OCCO)cc2)c1 | > 10 | 
CCOc1ccc(Oc2cc(S(=O)(=O)N(C)C)cnc2N2CCN(Cc3ccc(Cl)nc3)CC2)cc1 | > 10 | 
CCOc1ccc(Oc2cc(S(=O)(=O)N(C)C)cnc2N2CCC(Oc3ccc(Cl)nc3)CC2)cc1 | 4 | 
CCOc1ccc(Oc2cc(S(=O)(=O)N(C)C)cnc2N2CCC(Oc3ccc(Cl)cc3)CC2)cc1 | 0.028 | Activity (Mus musculus [2]): Active; Activity (Mus musculus [3]): Dose-Dependent Effect; Tmax [4]: 1 h; inhibition (Macrophage [5]): Active; Activity (Mus musculus [6]): Dose-Dependent Effect; half-life [7]: 9 h; inhibition (Macrophage [8]): Active; Activity (Mus musculus [9]): Active; inhibition (Macrophage [10]): Active; Ka [11]: 2.08 10^4/M/s; Activity (Mus musculus [12]): Dose-Dependent Effect; inhibition (Macrophage [13]): Active; koff [14]: 2.48 10^-4/s; inhibition (Macrophage [15]): Active; half-life [16]: 2.1 h
CCOc1ccc(Oc2cc(S(=O)(=O)N(C)C)cnc2N2CCN(Cc3ccc(Cl)cc3)CC2)cc1 | > 10 | 
CN(C)S(=O)(=O)c1cnc(N2CCC(Oc3ccc(Cl)cc3)CC2)c(Nc2ccc3c(c2)OCO3)c1 | 0.121 | 
CCOc1ccc(Oc2cc(S(=O)(=O)N(C)C)cnc2N2CCC(Oc3ccc(Cl)nn3)CC2)cc1 | 1.1 | 
CCOc1ccc(Oc2cc(S(=O)(=O)N(C)C)cnc2N2CCC(Oc3ccc(C(N)=O)nc3)CC2)cc1 | 0.337 | 
CN(C)S(=O)(=O)c1cnc(N2CCC(Oc3ccc(Cl)cc3)CC2)c(Nc2ccc3oc(CO)cc3c2)c1 | 0.0128 | 
CN(C)S(=O)(=O)c1cnc(N2CCC(Oc3ccc(Cl)cc3)CC2)c(Oc2ccc3c(c2)CCO3)c1 | 0.028 | 
CCC(=O)c1ccc(Nc2cc(S(=O)(=O)N(C)C)cnc2N2CCC(Oc3ccc(Cl)cc3)CC2)cc1 | > 10 | 
CCC(=O)c1ccc(-c2cc(S(=O)(=O)N(C)C)cnc2N2CCC(Oc3ccc(Cl)cc3)CC2)cc1 | > 10 | 
CCOc1ccc(Nc2cc(S(=O)(=O)N(C)C)cnc2N2CCC(Oc3ccc(Cl)cc3)CC2)cc1 | > 10 | 
CN(C)S(=O)(=O)c1cnc(N2CCC(Oc3ccc(Cl)cc3)CC2)c(-c2ccc3c(c2)CCO3)c1 | 0.027 | 
